Measurements published in ChEMBL document CHEMBL1128528, “Structure-activity relationships of unsaturated analogues of valproic acid” (J Med Chem, 1995).

Tests used:
[1] = Partition coefficient (logP); type: physicochemical; settings: octanol/water
How it was run: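 Calculated with CLOGP for the undissociated acid as 1-octanol/water partition coefficient; cis and trans isomers not distinguished.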

[2] = system: Mus musculus; assay: Brain concentration after 15 min of administration; type: functional
How it was run: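 Mice (n = 5, or 4 where footnoted) were given an ED50 dose and killed at 15 min. Whole brains were homogenized in 0.32 M sucrose and stored at -78 °C. Sodium octanoate served as internal standard; samples were acidified with HCl and extracted into EtOAc. Acids were quantified as tert-butyldimethylsilyl esters by GC-MS (EI 70 eV, SIM at M+ − 57). Each sample ran in triplicate; values are mean ± SD.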

[3] = system: Mus musculus; assay: Anticonvulsant activity against mice after intraperitoneal administration; type: functional; settings: ip
How it was run: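 Mice, 6 weeks old, eight per dose, received five ip doses of the sodium salt (4 mL/kg). Pentylenetetrazole (85 mg/kg, 10 mL/kg) was given sc at 10 min and animals were watched for 30 min. Unprotected meant a 5 s clonus with loss of balance. ED50 was read from percentage protection vs log(dose). Sedation was scored from activity and muscle tone during handling.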

| Structure (SMILES) | logP [1] | C [2] | ED50 [3] |
| --- | --- | --- | --- |
| CC/C=C\C(=O)O | 1.22 | 4460 nM/g | 7 mmol/kg |
| CC/C=C(\CCCC)C(=O)O | 3.11 | 140 nM/g | 0.87 mmol/kg |
| O=C(O)C1=CCCC1 | 1.1 | 500 nM/g | 4.7 mmol/kg |
| CC/C=C(\CC)C(=O)O | 2.06 | 660 nM/g | 1.6 mmol/kg |
| C/C=C\C(=C/CC)C(=O)O | 2.22 | 350 nM/g | 0.78 mmol/kg |
| CC/C=C/C(=O)O | 1.22 | 2220 nM/g | 6 mmol/kg |
| CC(C)=CC(=O)O | 1.09 | 2710 nM/g | 5.2 mmol/kg |
| C/C=C/C(=C\CC)C(=O)O | 2.22 | 680 nM/g | 1.4 mmol/kg |
| O=C(O)C1=CC2CCC1C2 (stereo unspecified) | 1.42 | 2150 nM/g | 2.9 mmol/kg |
| CC/C=C(\C)C(=O)O | 1.53 | 1520 nM/g | 4.4 mmol/kg |
| CC/C=C(\CCC)C(=O)O | 2.59 | 260 nM/g | 0.84 mmol/kg |
| O=C(O)C=C1CCCC1 | 1.72 | 450 nM/g | 2.3 mmol/kg |
| O=C(O)C=C1CCCCCC1 | 2.84 | 159 nM/g | 0.96 mmol/kg |
| O=C(O)C=C1CCCCC1 | 2.28 | 320 nM/g | 1.4 mmol/kg |
| O=C(O)C=C1CCCCCCC1 | 3.4 | 94 nM/g | 0.73 mmol/kg |
| O=C(O)C1=CCCCC1 | 1.66 | 1210 nM/g | 2.2 mmol/kg |
| CCCC(CCC)C(=O)O [VALPROIC ACID] | 2.72 | 620 nM/g | 0.83 mmol/kg |
